Screening data as filed in PubChem.
NTR1 agonist: agonists of human NTR1, primary screen, imaging, U2OS cells, beta-arrestin-GFP, high content. activation, % at 20 µM. 330,000 tested, 0.17% active. NTR1-U2OS beta-arrestin-GFP spot imaging, agonist mode. Neurotensin receptor type 1 (Homo sapiens), P30989. AID 493036, 2011;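 active means activation at or above 40% of the spot to cytoplasm intensity ratio, with at least 20 cells analyzed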
Target sequence (P30989 whole entry, looked up): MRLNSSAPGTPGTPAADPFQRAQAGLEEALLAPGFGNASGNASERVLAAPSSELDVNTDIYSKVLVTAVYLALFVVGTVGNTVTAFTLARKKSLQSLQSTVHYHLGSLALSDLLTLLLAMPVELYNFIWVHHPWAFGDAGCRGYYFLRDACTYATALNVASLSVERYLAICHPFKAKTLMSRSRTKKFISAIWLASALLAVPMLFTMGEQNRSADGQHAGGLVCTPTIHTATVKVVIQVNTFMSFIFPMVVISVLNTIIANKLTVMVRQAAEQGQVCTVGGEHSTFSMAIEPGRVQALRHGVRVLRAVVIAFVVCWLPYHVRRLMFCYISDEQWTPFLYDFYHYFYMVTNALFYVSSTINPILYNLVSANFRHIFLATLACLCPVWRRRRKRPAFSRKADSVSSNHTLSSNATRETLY
Hep lipid drop: inhibitors of hepatocyte lipid droplet formation, primary screen, imaging, high-throughput imaging, BODIPY stain; AML12 mouse hepatocytes, oleate lipid droplets; AID 1656, 2009; inhibition, % at 6.5 µM; 240,000 tested, 0.4% active;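 active means lipid droplet intensity inhibited by at least 50%, with more than 500 cells counted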
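Material: mouse AML12 hepatocyte cell line, fixed after treatment; Timing: compound with oleate, overnight; Technique: high-content imaging of BODIPY-stained droplets and DAPI nuclei; Probe or stimulus: oleate, 100 µM final; Dosing: compound at 6.5 µM only.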
Arrestin-AP2 inh: inhibitors of beta-arrestin/AP2 binding, primary screen, biochemical, GPCR trafficking, flow cytometry; beta-arrestin 1 C-terminal peptide binding to AP2 beta2-adaptin appendage (human); FITC-arrestin peptide / GST-AP2 beads; AP2 beta2 appendage carries R879A mutation; inhibition, % at 10 µM; 340,000 tested, 0.31% active;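 active means inhibition above a set limit, near 3 SD of compounds lacking own fluorescence, cut at about 54% in these data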
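Assay system: GST-AP2 R879A bound to glutathione beads, E. coli-expressed; Medium: PBS with 0.05% Tween 20 and 0.1% BSA; Also added: fluorescein-tagged arrestin peptide at 50 nM final; Timing: 12 min plus 1 h, RT; Measured by: flow cytometry, FL1 (488/535 nm); Evaluation: percent drop in bead-associated FITC signal.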
H9c2 TAG inh: inhibitors of triacylglycerol accumulation, primary screen, cell-based, uHTS, fluorescence, H9c2 | H9c2 cells, Nile Red lipid (TAG) fluorescence; cells loaded with 200 µM oleic acid | inhibition, % at 12.5 µM | 230,000 tested, 0.66% active;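 active means pattern-corrected inhibition of lipid staining of at least 50% with the nuclear-stain viability signal not falling by more than 50%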
GRK2 aptamer HTS: compounds blocking aptamer binding on GRK2 – biochemical, human GRK2, bead flow cytometry, HTS, primary screen; AID 488847, 2010; 330,000 tested, 0.59% active; inhibition of aptamer binding, % at 10 µM; FAM-aptamer displacement from GRK2; Beta-adrenergic receptor kinase 1 (Homo sapiens), P25098;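 active means inhibition of aptamer binding above 40%, roughly 3 SD of noise, on plates passing a quality check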;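 further: median bead fluorescence of bound FAM aptamer so fluorescent compounds give negative values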
Beta2AR agonist: beta2AR agonists driving receptor internalization, primary screen, cell-based, FAP fluorogen, flow cytometry | response, % (test concentration not listed) | 340,000 tested, 0.43% active | AID 504454, 2011 | Beta-2 adrenergic receptor (Homo sapiens), P07550 | Am2.2-beta2AR cells;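 active means response above a set limit, near 3 SD of response in nonfluorescent compounds, cut at about 42% in these data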
B2AR ag CP1: beta2AR agonists via receptor internalization, confirmation, cell-based, FAP fluorogen, flow cytometry, single point, cherry pick 1 | shares compounds with Beta2AR agonist | Am2.2-beta2AR cells, FAP surface receptor; stronger effect = lower value | percent response (surface receptor), % at 10 µM | 1,100 tested, 25% active;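 active means surface receptor percent response at or below 58%, roughly 3 SD from nonfluorescent compounds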
B2AR FAP counter: fluorescence artifact in beta-2AR agonist FAP counterscreen; Am2.2 cells, FAP fluorogen flow cytometry; stronger effect = lower value; AID 588765; 1,100 tested, under 10 active; calls only at 10 µM; shares compounds with Beta2AR agonist;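 active means percent response below a set limit in fluorescence channel 1 and below 50% in channel 8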
Arr AP2 CP1: inhibitors of arrestin peptide binding to AP2, confirmation, biochemical, cherry pick 1, flow cytometry beads | shares compounds with Arrestin-AP2 inh | GST-AP2 beads, FITC arrestin peptide binding; GST-fused beta2-adaptin appendage, R879A mutant | inhibition, % at 10 µM | 1,300 tested, 2% active | AID 504908, 2011;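 active means inhibition above a set limit, roughly 3 SD of non-fluorescent compound noise, cut at about 38% in these data; inactive means inhibition at or below that limit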;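 further: loss of bead fluorescence from 50 nM FITC arrestin peptide bound to appendage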
GST-FITC bead: GST-fluorescein capture on glutathione beads, confirmation, artefact control for arrestin-AP2 inhibitor project, biochemical, cherry pick 1, flow cytometry; shares compounds with Arrestin-AP2 inh; GST-fluorescein binding to GSH beads, fluorescence, counter-screen; inhibition, % at 10 µM; 1,300 tested, 2% active; AID 588338, 2011;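 active means inhibition above 50%, about 3 SD of the inhibition seen with non-fluorescent compounds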;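 further: fluorescein maleimide labelled GST captured on 4 micron glutathione beads; higher means more loss of bead fluorescence from quenching or blocked binding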
A number is an active result; i = inactive; nt = no result given; + = active, no number. Shown are actives, neighbours in structure and some others; about 2% of the full set was active somewhere.

SMILES | NTR1 agonist | Hep lipid drop | Arrestin-AP2 inh | H9c2 TAG inh | GRK2 aptamer HTS | Beta2AR agonist | B2AR ag CP1 | B2AR FAP counter | others
COc1c(C)cc(C(=O)C2CCCN(C3CCOCC3)C2)cc1C (stereo not drawn) | i | i | i | i | i | 58 | i | i
CCCCCCn1c(O)c(C=Nc2c(C)n(C)n(-c3ccccc3)c2=O)c(=O)[nH]c1=O | i | i | i | i | i | 48 | 48 | i
O=C1NC(=O)N(CCC2=CCCCC2)C(=O)/C1=C\c1cccs1 | i | i | 55 | nt | i | i | nt | nt | Arr AP2 CP1=i;GST-FITC bead=i
Cc1c(N=Cc2c(O)n(CCc3ccccc3)c(=O)[nH]c2=O)c(=O)n(-c2ccccc2)n1C | i | i | i | nt | i | i | nt | nt
CC(C)n1c(O)c(C2c3cc(Cl)ccc3Oc3[nH]c(=O)n(C(C)C)c(=O)c32)c(=O)[nH]c1=O (stereo not drawn) | nt | nt | i | i | nt | 59 | 48 | +
C#C[C@]1(O)CCC2C3C(CC[C@@]21C)[C@@]1(C)CC[C@@H](O)CC1=C[C@H]3O (stereo partly drawn) | i | nt | i | i | i | i | nt | nt
Cc1ccc(CC(=O)N2CCN(C)CC2)cc1 | i | i | 55 | i | i | i | nt | nt | Arr AP2 CP1=i;GST-FITC bead=i
Nc1ccc(Br)cc1 | nt | nt | i | i | nt | i | nt | nt
C=CC1CN2CCC1CC2C(O)c1ccnc2ccccc12 (stereo not drawn) | nt | nt | i | nt | nt | i | nt | nt
C=CCSc1nc2c(c(-c3ccsc3)c1C#N)CN(C)CC2 | i | i | i | i | i | i | nt | nt
CN/C=C(/Cl)P(=O)(OC(C)C)OC(C)C | i | nt | i | i | i | i | nt | nt
COc1cc(C(O)CNC(C)C)cc(F)c1OC (stereo not drawn) | i | nt | i | i | nt | i | i | i
COc1ccc(OC)c2c1CCC1NCCOC21 (stereo not drawn) | i | i | i | nt | i | i | i | i
Nc1ccc2cc(Br)ccc2c1 | i | i | 61 | i | i | i | nt | nt | Arr AP2 CP1=i;GST-FITC bead=i
Cc1ncc(CN2CCCC(C(=O)c3ccc(C(C)(C)C)cc3)C2)s1 (stereo not drawn) | i | i | i | nt | i | i | nt | nt
COC(=O)C1=C(c2ccc(C(C)=O)cc2)C[C@@H]2CC[C@H]1N2C(=O)N1CCC(O)(c2ccc(Cl)cc2)CC1 | i | nt | i | i | i | i | nt | nt
COc1ccc(CC2NCC(O)C2OC(C)=O)cc1 (stereo not drawn) | nt | nt | i | nt | nt | 110 | 20 | +
CCN1C(=O)CC(c2cccnc2)=Nc2ccccc21 | i | i | i | i | i | i | nt | nt
O=C1CC(c2cccnc2)=NN1c1ccc(Cl)cc1Cl | i | i | 61 | i | i | i | nt | nt | Arr AP2 CP1=i;GST-FITC bead=i
CN1CCN(c2ccc(C(F)(F)F)cc2N)CC1 | i | i | i | i | i | i | nt | nt
CCNCC(O)c1cccc(O)c1 (stereo not drawn) | i | i | i | i | i | i | i | i
COc1ccc(OC)c(C(O)C2CCCCN2)c1 (stereo not drawn) | i | i | i | nt | i | i | i | i
